Sequences and labels used below:
B1: tRNA (parent)
chain: GUUCCGUUGGCGUAAUGGUAACGCGUCUCCCUCCUAAGGAGAAGACUGCGGGUUCGAGUCCCGUACGGAACG

Fewer inactive variants are shown than the library holds.

The series covers variants of B1. The experiment in a line: yeast fitness relative to wild type (ratio to wild type); higher = fitter; tRNA-Arg(CCU), competitive growth, 37 C, YPD. The procedure, abridged: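 Gene amplicons from the start population and from each of six end populations were read by 100-nucleotide paired-end sequencing. Those end populations came from pooled Saccharomyces cerevisiae strains carrying tRNA-Arg(CCU) gene variants at the native locus, competed in YPD at 37°C for 24 hours. Fitness relative to wild type was worked out from changes in genotype frequencies. Genotypes needed ≥ 100 starting reads, and estimates < 0.5 were set to 0.5.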
For GUUCCGUUGCCGUAAUGGUAACGAGUCUCCCUCCUAAGGAGAAGACUGCGAGUUCGAGUCCCGUGCGGACCG, the yeast fitness is 0.55.
Consider GUUCCGUUGCCGUAAUGGUAACGCGUUUCCCUCCUAAAGAGAAGAGUGCGGGUUCGAGUCCCAUACGGAACG, for which the yeast fitness is at most 0.5.
In the case of GUUCCGUUGCGGUAAUGGUAACGCGUCUCCCUCCUAAGGAGAAGACUGCGGGUUCGAGUCCCGUACGGAACG, the yeast fitness was 0.682.
Take GUUCCGUUGCCGUAAUGGUAACGCGUCUCCCUCCUAAGGAGAAGUCUGGGGGUUCGAGUCCCGUACGGAACG: the yeast fitness was found to be 0.583.
Take GUUCCGUUGCCGUAAUGGUAACGCGUCUCCCUCCUAAGGAGAAGGCUGCGGGUUCGAGUCACGUACGGAGCG: the yeast fitness was at most 0.5.
Consider GUUCCGUUGCCGUAAUGGUAAAGGGCCUCCCUCCUAAGGAGAAGACUGCGGGAUCGAGUCCCGUACGGAACG, for which the yeast fitness was at most 0.5.
GUUCCGUUGCCGUAAUGGUAACGCGUCUACCUACUAAGGAGAAGACUGCGGAUUCGAGUCCCGUACGGAACG: the yeast fitness came to 0.57.
Then GUUCCGUUGCCGUAAUGGUAACGCGUCUCCCUCCUAAGGAGAAGUCUGCGGGUUCGAGUCCCGUACGGAACG, with 0.778.
For GUUCCGUUGCCGUAAUGGUAACGCGUCUCCCUCCUAAGGAGUAGACUGCGGGUUCGAGUCUUGUACGGAACG, the yeast fitness is at most 0.5.
For the variant GUUCCGUUGCCGUAAUGGUAACGCGUGUCCCUCCUAAGGAGCAGACUGAGGGUUCGAGUCCCGUACGGAACG, the yeast fitness was at most 0.5.
With GUUCCGUUGCCGUAAUGGUAACGGGUCUCCCUCGUAAGGAGAAGACUGCGGGUGCGAGUCCCGUACGGAUCG, the yeast fitness amounted to 0.703.
Regarding GUUCCGUUGCCGUAAUGGUAACGCGUCUCCCUCCUAAGGAGACGACUGUGGGUUCGAGUCCCGUACGGAACG, the yeast fitness is at most 0.5.
For the variant GUUCCGUUGCCGUAAUGGUAACGCGUCUCCCUCCUAAGGAGAAGUCUGCGGGUUCGAGUCGCGUACGGAACG, the yeast fitness was at most 0.5.
As for GUUCCGUUGCCGUAAUGGUAACGCGUAUCCCUCAUAAGGGGAAGACUGCGGGUUCGAGUUCCGUUCGGAACG, the yeast fitness is at most 0.5.
Take GUUCCGUUGCCGUAAUGGUAAUGCGUCUCCCUCCUAAGGAGAAGACUGCGGGUUCGAGUCUCGUACGGAACG: the yeast fitness stood at 0.518.
As for GUUCCGUUGCCGUAAUGGUAACGCGUUUCCCUCCUAAGGAGAAGACGGCGGGUUCGAGUCCCGUACGGAACG, the yeast fitness was found to be 0.632.
Then GUUCCGUUGCCGUAAUGGUAACGCGUAUCCCUCCUAAGGAGAAGACUGCGGGUUCGAGUCUCGUACGGAACG, with at most 0.5.
Turning to GUUCCGUUGCUGUAAUGGUAACGCCUCUCGCUCCUAAGGAGAAGACUGCGGGUUCGAGUCCCGUACCGAACG, the yeast fitness stood at 0.511.
With GUUCCGUUGCCGUAAUGGUAACGCGUCUCCCUCCUAGGGAGAAGACUGUGGAUUGGAGUCCCGUAAGGAACG, the yeast fitness was at most 0.5.
As for GUUCCGUUGCCGUAAUGGUAAUGCGUCUCCCUCCUAAGGAGAACACUGCGGGUUCGAGUCCCGUACGGAACG, the yeast fitness was at most 0.5.
Turning to GUUCCGUUGCCGUAAUGGUAACGAGUCUCCCUGCUAAGGGGGAGACUGCGGGUUCGAGUCCCGUACGGAACG, the yeast fitness was at most 0.5.
On to GUUCCGUUGCCGUAAUGGUAACGCGUGUCGCUCCUAAGGAGAAGACUCCGGGUUCGAGUCCCGUCCGGAACG, for which the yeast fitness was at most 0.5.
Turning to GUUCCGUUGCCGUAAUGGUAACGCGUCUCCCUCCUAAGGAGAAGACUGCGGGUUCGAGUCCCGUACGGGACG, the yeast fitness came to 0.51.
Regarding GUUCCGUUGCCGUAAUGGUAACGCGUCUCCCUCCUAAGGAGAAGACUGCGGGUUCGAGUCCCGUACGGCACG, the yeast fitness worked out at 0.785.
For the variant GUUCCGUUGCCGUAAUGGUAACGCGUGUCCCUCCUAAGGAGCAGACUGAGGGUUCGAGUCCCGUACGGCACG, the yeast fitness was at most 0.5.
GUUCCGUUGCCGUAAUGGUAACGCGUCUGCCUCCUAAGGAGAAGACUGCGGGUUCGAGUCCCGUACGGAACG: the yeast fitness is at most 0.5.
As to GUUCCGUUGCCGUAAUGGUAACGUGUCUCCCUCCUAAGGAGAAGACUGCGGAUUCAAGUCCCGUACGGAACG, the yeast fitness was at most 0.5.
As for GUUCCGUUGCCGUAAUGGUAACGCGUCUCCCUCCUAUGGAGAAGACUGCGGAUUCGAGUCCCGUAUGGAACG, the yeast fitness was at most 0.5.
GUUCCGUUGCCGUAAUGGUAACGUGUCUCCCUCCUAAGGAGAAGACUGCGGGUUCGAGUCCCGUACGCAACG: the yeast fitness was at most 0.5.
As to GUUCCGUUGCCGUAAUGGUAACGCGUUUCCCUCCUAAGGUGAAGUCUACGGGUUUGAGUCCCGUAUGGAACG, the yeast fitness is 0.591.
GUUCCGUUGCCGUAAUGGUAACGCGUCUCCCUCCUAAGGAGAAGACUGCGGGUUCGCGUCCCGUACGGAACG: the yeast fitness was at most 0.5.
Take GUUCCGUUGCCGUAAUGGUAACGGGUCCCCCUCCUAGGGAGAAGACAGCGGGUUCGAGUCCCGUACGGAACG: the yeast fitness was at most 0.5.
Regarding GUUCCGUUGCCGUAAUGGUAACGCGUCUCCCUCCUUAGGAGAAGACUGCGGGUUCGAGUGCCGUACGGAACG, the yeast fitness is at most 0.5.
The figure for GUUCCGUUGCUGUAAUGGUAACGCGACUCCCUCCUAAGGAGAAGACUGUGGGUUCGAGUCCCGUUCGGAACG is at most 0.5; for GUUCCGUUGCCGUAAUGGUAACGCGUUUCCCUCCUCAGGAGAAGACUGCGGGUUCGAGUCUCGUGCGGAACG it is at most 0.5.
With GUUCCGUUGCAGUAAUGGUAACGCGUCUCCCUCCUACGGAGAAGACUGGGGGUUCGAGUCCCGUACGCGACG, the yeast fitness is at most 0.5.
The figure for GUUCCGUUGCCGUAAUGGUAACGCGUCUCCCUCCUAGGGAGAAGACUGCGGGUUCGAGUCCCGUACGGAACG is 0.656; for GUUCCGUUGCCGUAAUGGUAACGCGUCUCCCUCCUAAGGAGAAGACUGCGGGUUCGCGUCCCGAACGGAACG it is at most 0.5.
The figure for GUUCCGUUGCCGUAAUGGUAACGCGUUUCCCUCCUAAGGUGAAGUCUGCGGGUUCGAGUCCCGUACGGAACG is at most 0.5; for GUUCCGUUGCCGUAAUGGUAACGCGUCUCCCUCCUAAGGAGGAGACUGCGGGUUCGAGUCCCGUACGGAACG it is 0.57.
Regarding GUUCCGUUGCCGUAAUGGUAACGCGUCUCCCUCCUAAGGAGAAGACUGCGGGUUCGAGUCCCGUGCGGAACG, the yeast fitness came to 0.719.
Turning to GUUCCGUUGCCGUAAUGGUAACGCGUCUCCCUCCUAAGGAGAAGACUGCGGGUUCGAGUCCCGUCCGGAACG, the yeast fitness was 0.76.
With GUUCCGUUGCCGUAAUGGUAACGCGUCUCCCUCCUAAGGAGAAGACUGCGGGUUCGAGUCCCGUUCGGAACG, the yeast fitness is 0.767.
Take GUUCCGUUGCCGUAAUGGUAACGCGUCUCCCUCCUACGGAGAAGACUGCGGGUUCGAGUGCCGUACGGAACG: the yeast fitness is at most 0.5.
Take GUUCCGUUGCCGUAAUGGUAACGCGUCUCCCUCCUAAGGAGAGGACUGCGGGUUCGAGUCCCGUACGGAACG: the yeast fitness came out at 0.739.
Take GUUCCGUUGCCGUAAUGGUAACGGGUCUCCCUCCUAAGGAGAAGACUGCAGGUUCGAGUCCCGUACGGAACG: the yeast fitness is at most 0.5.
For the variant GUUCCGUUGCCGUAAUGGUAAGGCGUCUCCCUUCUCAGGUGAAGACUGCGGGUUCGAGUCCCGUACGGAACG, the yeast fitness is at most 0.5.
As to GUUCCGUUGCCGUAAUGGUAACGCGUCUCCCUCCUUAGGAGAAGACUGCGGGUUCGAGUCCCGCAUGGACCG, the yeast fitness is at most 0.5.
Take GUUCCGUUGCCGUAAUGGUAACGCGUCUCCCUCCUAAGGAGCGGACUGCGGGUUCGAGUCCCGUACGGAACG: the yeast fitness was at most 0.5.
Consider GUUCCGUUGCCGUAAUGGUAAUGCGUCUCCCUCCUAAGGAGAAGACUGCGGGUUCGAGUCCCGUACGGAGCG, for which the yeast fitness came to 0.513.
As for GUUCCGUUGCCGUAAUGGUAACGUGUCUCCCUCUUUAGGAGAAGAAUGCGGGUUCGAGUCCCGUACGGCACG, the yeast fitness was at most 0.5.
On to GUUCCGUUGCCGUAAUGGUAAGGCGUCUGCCUCCUAAGGAGAAGAUUGCGGGUUCGAGUCCCGUCCGGAACG, for which the yeast fitness is at most 0.5.
Consider GUUCCGUUGCCGUAAUGGUAACGCGUCUCCCUCCUAAGGAGAAGACUGCGGGUUCGGGUCCCGUACGGUACG, for which the yeast fitness was 0.559.
GUUCCGUUGCCGUAAUGGUAAAGGGUCUCCCUCCUGAGGAGAAGACUACCGGUUCGAGUCCCGUACGGAACG: the yeast fitness is at most 0.5.
In the case of GUUCCGUUGCCGUAAUGGUAACGCGUCUCCCUCCUAUGGAGAAGACUGCGGAUUCGAGUCCCGUACGGAACG, the yeast fitness was at most 0.5.
Then GUUCCGUUGCCGUAAUGGUAACGCGUCUCCCUCCUAAGGAGAUGAGUGCGGGUUCGAGUCCCGUACGGAACG, with at most 0.5.
For GUUCCGUUGCCGUAAUGGUAACGCGUUUCCCUCCUAAGGAGAAGACUGCGGGUUCGAGUCCCCUACGGAACG, the yeast fitness was at most 0.5.
For GUUCCGUUGCUGUAAUGGUCACGCGUCUCCCUCCUAAGGAGAAGACUGCGGGUUCGUGUCCCGUACGGAACG, the yeast fitness was at most 0.5.
As to GUUCCGUUGCCGUAAUGGUAACGCGUCUCCCUCCUUAGGAGAAGACUGCGGGAUCGAGUACCGUACGGAACG, the yeast fitness is 0.548.
Turning to GUUCCGUUGCCGUAAUGGUAACGCGUUUCCCUCCUAAGGAGAAGACUGCGGGUUCGAGUCCCGUACGGAACG, the yeast fitness stood at 0.679.
GUUCCGUUGCCGUAAUGGUAACGCGUAUCCCUCCUAAGGAGUAGACUGCGGGUUCGAGUCCGGUACGGAACG: the yeast fitness turned out to be 0.556.
As for GUUCCGUUGCCGUAAUGGUAACGCGUUUCCCUCCUAAGGAGAGGAGUGCGGGUUCGAGUCCCGUACGGCACG, the yeast fitness was at most 0.5.
On to GUUCCGUUGCCGUAAUGGUAACGUGUCUCCCUCCUAAGGAGAAGAUUGCGGGUUCGAGUCCCGCACGGAACG, for which the yeast fitness is at most 0.5.
Turning to GUUCCGUUGCAGUAAUGGUAACGCGUCUCCCUCCUAAGGAGAAGACUGGGGGUUAGAGUCCCGUACGGAACG, the yeast fitness is at most 0.5.
In the case of GUUCCGUUGCCGUAAUGGUAAAGGGUCUCCCUCCUAAGGAGAAGACUGCGGGAUCGAGUCCCGUACGGAACG, the yeast fitness stood at 0.547.
Regarding GUUCCGUUGCCGUAAUGGUAACGUGUCUCCCUCCUAAGGAGAAGACUGCGGGUUCGAGUCCCGUACGGAACG, the yeast fitness is 0.716.
On to GUUCCGUUGCCGUAAUGGUAACGUGUCUGCCUCCUAAGGAGAAGUGAGCAGGUUCGAGUCCCGGACGGAACG, for which the yeast fitness amounted to 0.536.
In the case of GUUCCGUUGCCGUAAUGGUAACGCGUCUCCCUCCUAAGGAGAAGUCUCCGGGUUCGAGUCCCGUACGGAACG, the yeast fitness came out at 0.53.
Consider GUUCCGUUGCCGUAAUGGUAACGCGUCUCCCUCCUAAGGAGAAGACUGCGGGUUCGAGUCCCGUACGGAUCG, for which the yeast fitness amounted to 0.75.
Then GUUCCGUUGCCGUAAUGGUAACGCGUCUCCCUCCUAAGGAGAAGACUGCGGGUUCGAGUCCCGUACGGAGCG, with 0.644; and GUUCCGUUGCCGUAAUGGUAAAGCGUCUCCCUCCUAAGGAGAAGACUGCGGGUUCCAGUCCCGUGCGGAACG, with at most 0.5.
On to GUUCCGUUGCCGUAAUGGUAACGCGUCUCCCUCCUAAGGGGAAGACUGCGGGUUCGAGUCCCGUACGGAACG, for which the yeast fitness was determined as 0.588.
Regarding GUUCCGUUGCCGUAAUGGUAAUGCGUCUCCCUCCUAAGGAGAAGACUGCGGGUUCGAGGUCCGUACGGAACG, the yeast fitness is at most 0.5.
As to GUUCCGUUGCCGUAAUGGUAACGUGUCUACCUCCUAAGGAGAAGUGAGCAGGUUCGAGUCCCGGACGGAACG, the yeast fitness is 0.575.
Turning to GUUCCGUUGCCGUAAUGGUAAUGCGACUCCCUCCUAAGGAGAAGACUGUGGGUUCGAGUCCCGUUCGGAACG, the yeast fitness is at most 0.5.
